Data set [1] has as its system Mus musculus. As to the kind of experiment: Pharmacokinetic parameter AUC for the compound after intravenous administration into BALB/c Mice in plasma samples. The class given is ADME, organism-based. The arrangement: concentration or dose not given beside the values. The following applies: in vivo. The gist of the method: (§1)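 Tail-vein injection in Balb/c mice at 144 µmol/kg, dissolved in 10% DMSO/water. Three mice per time point were killed by CO2, and blood was taken by cardiac puncture. With FIAU as internal standard, supernatant was Sep-Pak extracted. AZT was quantified by C18 HPLC (water:methanol 7:3, 265 nm; detection limit about 0.5 µg/mL). AUC covers 0 to last sample; t1/2 is from a one-compartment model.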

A short description of data set [2]: Partition coefficient for 1-octanol/water was evaluated. The format is physicochemical.
Data set [3] is described as follows: Half-life for the compound after intravenous administration into BALB/c Mice in plasma samples. The class given is ADME, organism-based. The following applies: mouse. In outline: as §1
The species named for data set [4] is Mus musculus. As to the kind of experiment: Thymidine Influx Inhibition constant for the compound in fresh Murine Erythrocytes. The class given is functional. In outline: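 Erythrocytes from B6D2F1 mice, 10% hematocrit in HEPES-buffered saline, were given [methyl-3H]-thymidine (0.1–1.0 mM, four levels) with or without test compound (0.1–2.5 mM, four levels). Zero-trans influx ran 3 s and was stopped with 10 µM NBMPR (final). Cells were perchloric acid extracted and counted, with the zero-time blank subtracted. Ki came from a Dixon plot (1/v vs i), in duplicate.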

A short description of data set [5]: Concentration in mouse blood 90 min post injection at a dose 240 mocromol/kg. The format is ADME. The following applies: whole blood. The gist of the method: (§2)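 Balb/c mice given 240 µmol/kg iv of the test diastereomer (10% DMSO/water vehicle, tail vein). Blood was drawn by cardiac puncture into heparinized syringe at 15, 20, 60 and 90 min. FIAU was added as internal standard, and the sample was extracted by Sep-Pak. AZT and parent were measured by C18 HPLC (water:methanol 7:3, UV 265 nm). Values are the average of two experiments.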

The nature of data set [6]: Concentration in mouse blood 15 min post injection at a dose 240 mocromol/kg. The format is ADME, organism-based. The following applies: whole blood. In outline: as §2
Data set [7] is described as follows: Concentration in mouse blood 60 min post injection at a dose 240 mocromol/kg. The format is ADME, organism-based. Particulars: whole blood. The gist of the method:
as §2

Data set [8] in a line: Concentration in mouse blood 20 min post injection at a dose 240 mocromol/kg. The format is ADME, organism-based. The following applies: whole blood. In outline:
as §2

Data set [9] is filed under the species Mus musculus. As to the kind of experiment: Percentage of radioactivity in P1 subregion in mouse brain that contains nuclei and cell debris, after Jugular Vein Injection. The class given is ADME, organism-based. The following applies: in vivo, iv. The gist of the method:
(§3)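 Brains were pooled from five mice, with cerebella removed, in 0.32 M sucrose. Homogenate was centrifuged at 0-4 °C: P1 at 1000g 10 min, P2 at 10000g 30 min, P3 at 100000g 1 h, S3 supernatant. Protein was by Lowry. Pellets were Protosol-solubilized at 55 °C, then counted by combustion/scintillation.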

For data set [10], the species on record is Mus musculus. As to the kind of experiment: Percentage of radioactivity in P2 subregion in mouse brain that contains myelin fragments, synaptosomes (pinched-nerve endings), and mitochondria after Jugular Vein Injection. The format is ADME, organism-based. Particulars: in vivo, iv. In outline: as §3
The species entered for data set [11] is Mus musculus. As to the kind of experiment: Percentage of radioactivity in P3 subregion in mouse brain that contains microsomal fraction after Jugular Vein Injection. The class given is ADME, organism-based. Particulars: in vivo, iv. In outline:
as §3

The species entered for data set [12] is Mus musculus. As to the kind of experiment: Percentage of radioactivity in S3 which is the soluble fraction in mouse brain after Jugular Vein Injection. The format is ADME, organism-based. Particulars: in vivo, iv. The gist of the method:
as §3

For data set [13], the species on record is Mus musculus. As to the kind of experiment: Percentage of total protein recovered in P1 subregion in mouse brain that contains nuclei and cell debris, after Jugular Vein Injection. The following applies: in vivo, iv. The format is ADME, organism-based. The gist of the method: as §3
For data set [14], the species on record is Mus musculus. As to the kind of experiment: Percentage of total protein recovered in P2 subregion in mouse brain that contains myelin fragments, synaptosomes (pinched-nerve endings), and mitochondria after Jugular Vein Injection. The class given is ADME, organism-based. The following applies: in vivo, iv. The gist of the method:
as §3

For data set [15], the species on record is Mus musculus. As to the kind of experiment: Percentage of total protein recovered in P3 subregion in mouse brain that contains microsomal fraction after Jugular Vein Injection. The format is ADME, organism-based. The following applies: iv. In outline: as §3
Data set [16] is filed under the species Mus musculus. As to the kind of experiment: Distribution of analyte (pmol/mg) in mouse brain regions after Jugular Vein Injection into cerebellum. The class given is ADME, organism-based. The following applies: in vivo, iv.
For data set [17], the species on record is Mus musculus. As to the kind of experiment: Distribution of analyte (pmol/mg) in mouse brain regions after Jugular Vein Injection into cortex. The format is ADME, organism-based. The following applies: in vivo, iv.
The species named for data set [18] is Mus musculus. As to the kind of experiment: Distribution of analyte (pmol/mg) in mouse brain regions after Jugular Vein Injection into hypothalamus. The class given is ADME, organism-based. The following applies: in vivo, iv.
For data set [19], the species on record is Mus musculus. As to the kind of experiment: Distribution of analyte (pmol/mg) in mouse brain regions after Jugular Vein Injection into pons and medulla. The class given is ADME, organism-based. Particulars: in vivo, iv.
The species entered for data set [20] is Mus musculus. As to the kind of experiment: Distribution of analyte (pmol/mg) in mouse brain regions after Jugular Vein Injection into rest of the brain. The following applies: in vivo, iv. The class given is ADME, organism-based.
The species named for data set [21] is Mus musculus. As to the kind of experiment: Distribution of analyte (pmol/mg) in mouse brain regions after Jugular Vein Injection into striatum. The format is ADME, organism-based. Particulars: in vivo, iv.
The species named for data set [22] is Mus musculus. As to the kind of experiment: Quantity of anylate in P1 subregion in mouse brain that contains nuclei and cell debris, after Jugular Vein Injection. The format is functional. The gist of the method: as §3
Data set [23] is filed under the species Mus musculus. As to the kind of experiment: Quantity of anylate in P2 subregion in mouse brain that contains myelin fragments, synaptosomes (pinched-nerve endings), and mitochondria after Jugular Vein Injection. The class given is functional, organism-based. The gist of the method:
as §3

For data set [24], the species on record is Mus musculus. As to the kind of experiment: Quantity of anylate in P3 subregion in mouse brain that contains microsomal fraction after Jugular Vein Injection. The format is functional, organism-based. In outline:
as §3

For data set [25], the species on record is Mus musculus. As to the kind of experiment: Quantity of anylate in S3 which is the soluble fraction in mouse brain after Jugular Vein Injection. The class given is functional. In outline: as §3
The species named for data set [26] is Mus musculus. As to the kind of experiment: Distribution of analyte (pmol/mg) in mouse brain regions after Jugular Vein Injection into hippocampus. Particulars: in vivo, iv. The class given is ADME, organism-based.
The species named for data set [27] is Mus musculus. As to the kind of experiment: Percentage of total protein recovered in S3 which is the soluble fraction in mouse brain after Jugular Vein Injection. Particulars: in vivo, iv.

From ChEMBL document CHEMBL1129487, “In vivo biodistribution, pharmacokinetic parameters, and brain uptake of 5-halo-y-methoxy(or ethoxy)-5,6-dihydro-3'-azido-3'-deoxythymidine diastereomers as potential prodrugs of 3'-azido-3'-deoxythymidine” (J Med Chem, 1996) come the findings set out here.

Where only a bound is given, the exact number is not on record here.

Usually AUC stands for the area under the concentration-time curve, a measure of exposure. What is called half-life is the time in which the quantity being followed falls by half. By Ki is commonly meant the equilibrium dissociation constant of an inhibitor or competing ligand from its target. As for `CO[C@H]1N(C2CC(N=[N+]=[N-])C(CO)O2)C(=O)NC(=O)[C@]1(C)I` (stereo not given in full), in [1], the exposure (AUC) was 12500 ng·h/mL. The compound further showed a Partition coefficient in data set [2] of 10.6. The compound further gave a half-life in [3] of 33.6 min. Affinity in data set [4] was put at a Ki of 350 µM.
Take `CO[C@H]1N(C2CC(N=[N+]=[N-])C(CO)O2)C(=O)NC(=O)[C@]1(C)Cl` (stereo not given in full): in [2], the Partition coefficient amounted to 7.6. In [5], this compound registered a concentration at […] of 1100 ng/mL. In addition, the concentration at 0.25 h in [6] was determined as 28800 ng/mL. In [7], the concentration at 1 h came to 16300 ng/mL. This compound also had a Ki in [4] of 360 µM. Moreover, the concentration at 20 min in data set [8] was determined as 12500 ng/mL.
Consider `CO[C@H]1N(C2CC(N=[N+]=[N-])C(CO)O2)C(=O)NC(=O)[C@]1(C)Br` (stereo not given in full), for which the Distribution is listed as 4.6% in data set [9]; 5.6% in data set [10]; 1.4% in data set [11]; 88.4% in data set [12]; 13.3% in [13]; 53.1% in data set [14]. In addition, the Distribution was determined as 8.7% in data set [15]; 0.72 pmol/mg in [16]; 0.71 pmol/mg in data set [17]; 1.32 pmol/mg in data set [18]; 0.66 pmol/mg in [19]; 0.71 pmol/mg in data set [20]. The Distribution came out at 0.88 pmol/mg in data set [21], 0.71 pmol/mg in data set [26] and 24.9% in data set [27]. Moreover, the AUC in data set [1] amounted to 6740 ng·h/mL. Also, the Partition coefficient in data set [2] was 13.2. This compound had a half-life in [3] of 41.8 min. In addition, the Quantity in [22] is 2.08 pmol/mg; in [23], 0.65 pmol/mg; in data set [24], 0.98 pmol/mg; in data set [25], 21.8 pmol/mg. The affinity in [4], expressed as Ki, was 450 µM.
`CO[C@@H]1N(C2CC(N=[N+]=[N-])C(CO)O2)C(=O)NC(=O)[C@@]1(C)I` (stereo not given in full) showed an AUC in [1] of 9820 ng·h/mL. In addition, the Partition coefficient in data set [2] is given as 18.8. Further, the half-life in data set [3] stood at 149 min. In [4], this compound had a Ki of 200 µM.
In the case of `Cc1cn([C@H]2C[C@H](N=[N+]=[N-])[C@@H](CO)O2)c(=O)[nH]c1=O` [ZIDOVUDINE], the AUC in data set [1] worked out at 11800 ng·h/mL. In data set [2], the Partition coefficient turned out to be 1.3. The compound further gave a half-life in [3] of 23.5 min. This compound also showed a concentration at […] in data set [5] below 1000 ng/mL. This compound also displayed a concentration at 0.25 h in data set [6] of 2500 ng/mL. The compound further returned a Ki in data set [4] of 1330 µM. Besides, in data set [8], the concentration at 20 min stood at 2500 ng/mL.
For the compound `CO[C@@H]1N(C2CC(N=[N+]=[N-])C(CO)O2)C(=O)NC(=O)[C@@]1(C)Br` (stereo not given in full), the AUC in data set [1] was determined as 13500 ng·h/mL. In data set [2], this compound returned a Partition coefficient of 16.7. Moreover, the half-life in [3] amounted to 31.1 min. In [4], this compound came in with a Ki of 500 µM.
Compound `O=c1ccn([C@H]2C[C@H](O)[C@@H](CO)O2)c(=O)[nH]1` [DEOXYURIDINE] yielded a Ki in [4] of 125 µM.
`CCO[C@H]1N(C2CC(N=[N+]=[N-])C(CO)O2)C(=O)NC(=O)[C@]1(C)Br` (stereo not given in full): the Distribution in data set [9] is 5.2%; in [10], 7.7%; in [11], 2.4%; in [12], 84.7%; in data set [13], 11.9%; in data set [14] it was 43%. In addition, the Distribution turned out to be 17.6% in data set [15]; 0.66 pmol/mg in [16]; 0.66 pmol/mg in [17]; 1.1 pmol/mg in data set [18]; 0.62 pmol/mg in data set [19]; 0.83 pmol/mg in data set [20]. Also, the Distribution in [21] came out at 0.85 pmol/mg; in data set [26], 1.1 pmol/mg; in [27], 27.5%. Besides, the Quantity in data set [22] was 3.96 pmol/mg; in [23], 1.62 pmol/mg; in [24], 1.21 pmol/mg; in data set [25] it was 27.8 pmol/mg.
The compound `CO[C@H]1N(C2CC(N=[N+]=[N-])C(CO)O2)C(=O)NC(=O)[C@@]1(C)Cl` (stereo not given in full) registered a Partition coefficient in data set [2] of 3.3. The compound further yielded a Ki in data set [4] above 1500 µM.
